# In PubChem BioAssay AID2520 (Sanford-Burnham Center for Chemical Genomics, 2010):
# About 350 (0.11%) of roughly 330,000 compounds were called active. For the sample, actives were picked, then their nearest neighbours and some compounds at random. A number with no mark means an inactive call.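 The calls were made as follows: active = activation more than six SD over the plate average, tested at 20 µM; inactive = the rest.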
# Target: Apelin receptor (Homo sapiens) (UniProt P35414)
# Assay: APJ activation via beta-arrestin recruitment – CHO-K1 cells, PathHunter beta-arrestin, luminescence, primary screen (AID 2520);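 also: 0% = DMSO alone and 100% = apelin-13 at 10 nM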
# Settings: at 20 µM, stronger effect = higher value, 0% DMSO wells, 100% apelin
# Outline: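 Assay system: CHO-K1 APJ beta-arrestin complementation cell line / Compound: single test compound dose, 20 µM final, 1% DMSO / Times: overnight seeding, 90 min compound at 25 °C, 1 h detection / Technique: beta-gal luminescence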
# Sequence of Apelin receptor (Homo sapiens) (P35414 whole entry, looked up): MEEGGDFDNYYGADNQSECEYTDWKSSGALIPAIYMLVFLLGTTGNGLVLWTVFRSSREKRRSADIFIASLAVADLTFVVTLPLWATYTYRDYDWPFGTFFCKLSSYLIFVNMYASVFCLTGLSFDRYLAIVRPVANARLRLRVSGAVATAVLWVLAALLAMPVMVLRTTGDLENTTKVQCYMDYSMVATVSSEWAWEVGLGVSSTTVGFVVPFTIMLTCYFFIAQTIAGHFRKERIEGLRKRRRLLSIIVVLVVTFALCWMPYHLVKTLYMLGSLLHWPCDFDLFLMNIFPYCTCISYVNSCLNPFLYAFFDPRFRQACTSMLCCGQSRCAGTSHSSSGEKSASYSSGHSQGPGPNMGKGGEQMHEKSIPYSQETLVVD
row,SMILES,activation
1,COc1ccccc1N(C)S(=O)(=O)c1ccc(Cl)c(C(=O)Nc2ccncc2)c1,4.67%
2,CC(=O)N1c2ccc(S(=O)(=O)N3CCCC(C(=O)Nc4cccc(Cl)c4)C3)cc2CC1C (stereo not drawn),-0.333%
3,Cc1n[nH]c(=O)n1-c1ccc(Oc2ccccc2)cc1,-4.14%
4,COc1ccccc1Oc1ccc(N2CC(C(=O)OCC(=O)c3ccc(F)cc3)CC2=O)cc1 (stereo not drawn),-2.79%
5,FC(F)(F)c1ccc(CN2C[C@@H]3C(c4ccccc4)C4(c5ccccc5)CC3(C4)[C@H]2c2ccccc2)cc1 (stereo partly drawn),-0.566%
6,CC1(c2ccccc2)NC(=O)N(CC(=O)Nc2cc(Cl)ccc2N2CCOCC2)C1=O (stereo not drawn),-3.1%
7,CC1=C/C(=N\OS(=O)(=O)c2ccccc2)C=CC1=O,40.6% (active)
8,CN1CCN(CCCCOc2ccccc2-c2ccccc2)CC1,3.27%
9,O=C(COC(=O)C12CC3CC(CC(O)(C3)C1)C2)NC12CC3CC(CC(C3)C1)C2,-1.34%
10,Cc1ccccc1/[N+]([O-])=C/c1ccncc1,1.01%
11,CCOC(=O)CSc1nnc(NC(=O)C2CC(=O)N(c3ccc(F)cc3)C2)s1 (stereo not drawn),-4.52%
12,Cc1ccnc(NC(=O)CCC(=O)N(CC(=O)NCCc2ccccc2)Cc2cccs2)c1,-3.93%
13,COc1ccc(S(=O)(=O)N(CC(=O)NCc2ccco2)c2ccc(F)cc2)cc1,-0.367%
14,O=C(c1ccc(-c2ccccc2)cc1)C1CCCN(C(=O)c2cncs2)C1 (stereo not drawn),1.31%
15,O=C(C1CC(=O)N(C2CCCC2)C1)N1CCN(c2cccc(C(F)(F)F)c2)CC1 (stereo not drawn),5.77%
16,CN1CCN(c2ncc3c(n2)CC(c2ccccc2F)CC3=O)CC1 (stereo not drawn),-2.83%
17,CC(C)(C)n1nnc(CCc2nnn(C(C)(C)C)n2)n1,-4.6%
18,CCCCC(=O)Nc1cc(C)c2c(=O)oc3ccccc3c2n1,7.83%
19,CN(C)c1nc2n(c(=O)n1)CCO2,-2.79%
20,Cc1noc(C)c1C(=O)NCC1COc2ccccc2O1 (stereo not drawn),-2.37%

row,SMILES,activation
1,COc1ccc(-n2c(=O)[nH]c3cc(C(=O)NCCc4ccc(OC)c(OC)c4)ccc3c2=O)c(OC)c1,-2.2%
2,O=C(O)Cc1ccc(NC(=O)C2CCCCC2C(=O)O)cc1 (stereo not drawn),-3.2%
3,O=S(=O)([N-]c1nc2ccccc2nc1-[n+]1ccc(Cc2ccccc2)cc1)c1ccc(Br)s1,3.3%
4,CC(=O)NC(=S)Nc1ccc(NC(=O)c2cccnc2)cc1,3.75%
5,CC1CN(C(=O)c2ccc3c(c2)OCO3)OC(c2ccccc2)O1 (stereo not drawn),-2.94%
6,O=c1ccc(-c2ccc(S(=O)(=O)Nc3ccccc3)o2)n[nH]1,2.43%
7,O=C(Nc1cccc([N+](=O)[O-])c1)N1CCc2ccccc2C1,-0.709%
8,Cc1ccc(C(=O)C(C)OC(=O)Cc2n[nH]c(=O)c3ccccc23)cc1C (stereo not drawn),6.72%
9,CC(C)NC(=O)Nc1cccc2c1O[C@@H](CN(C)S(=O)(=O)c1ccc(F)cc1)[C@@H](C)CN([C@H](C)CO)C2=O,-0.163%
10,CSc1ncc(C(=O)Nc2ccc(C)cc2C)c(C)n1,-0.333%
11,CN(C)N1C(N)=C(C#N)C(c2ccc(Br)cc2)C2=C1CCCC2=O (stereo not drawn),0.53%
12,Cc1nn(C)cc1N1C(=O)c2cccc3c(N)ccc(c23)C1=O,-0.917%
13,CCn1c(SCC(=O)NC2CC2)nnc1-c1ccncc1,-8.09%
14,CN1CCC(=O)N([C@H](CO)Cc2ccccc2)CC1,-1.16%
15,CCC(C)(C)C1CCC(=NNC(=O)c2ccc(Br)o2)CC1 (stereo not drawn),19.8% (active)
16,O=C(OCCN1C(=O)c2ccccc2C1=O)Oc1ccccc1,-1.77%
17,Cc1nn(CC(=O)NC2CCCCC2)c(=O)c2cccn12,-3.35%
18,CCCCn1nnnc1NCc1cc(OC)c(OC)c(OC)c1,-4.13%
19,CCN1CCN(C(=O)CCN2C(=O)c3ccccc3C2=O)CC1,-1.85%
20,CC(C)(C)C1CCC(=NNC(=O)c2ccc(Br)o2)CC1 (stereo not drawn),-3.06%

row,SMILES,activation
1,O=C(N[C@@H](Cc1c[nH]c2ccccc12)C(=O)O)OCC1c2ccccc2-c2ccccc21,7.88%
2,COc1ccc(C)cc1NC(=O)CSc1nnc(CC(=O)Nc2ccccc2F)n1C,-3.35%
3,CCc1ccc(CN(C)C(=O)CCc2nnc(-c3ccc(-c4ccccc4)cc3)o2)nc1,-3.94%
4,Cc1ccnc(NS(=O)(=O)c2ccc(NC(=O)c3ccc(S(=O)(=O)N(C)C)cc3)cc2)n1,-2.66%
5,CCc1ccccc1NC(=O)CN(C)C(=O)COc1ccc(C)nc1[N+](=O)[O-],-1.82%
6,Cc1nnc(SCC(=O)NC(=O)NC2CCCC2)n1N,-4.56%
7,CCCCc1cc(=O)oc2c(C)c(OCC(=O)N3CCC(C(N)=O)CC3)ccc12,-4.2%
8,Cc1cc(C)nc(SCc2nnc(SCC(=O)Nc3ncc(C)s3)n2Cc2ccco2)n1,-3.79%
9,COc1ccc(C)cc1N(CC(=O)NC(C)c1ccccc1)S(C)(=O)=O (stereo not drawn),-1.79%
10,CN(C(=O)CN1C(=O)NC(C)(CCc2ccccc2)C1=O)c1ccccc1 (stereo not drawn),-2.66%
11,COc1ccccc1CNC(=O)CN1CCC(n2cnc3cc(F)ccc32)CC1,-0.106%
12,CC(=O)Nc1ccc(Sc2ccccc2C(=O)N2CCCC2)cn1,-0.519%
13,CC(C)(C)Nc1c(N)c(=O)oc2ccccc12,-1.36%
14,Cc1ccc(S(=O)(=O)N(C)C)cc1NC(=O)/C=C/c1cccs1,2.48%
15,CSCCC(C(=O)NC1=NCCS1)N1C(=O)c2ccccc2C1=O (stereo not drawn),0.0635%
16,CC1(C(=O)NNC(=S)NCC2CCCO2)CC1(Cl)Cl (stereo not drawn),-1.22%
17,CC1CCN(C(=O)c2ccc(S(=O)(=O)Cc3cc(F)ccc3F)c([N+](=O)[O-])c2)CC1,1.51%
18,Cc1cc(NS(=O)(=O)c2ccc(NC(=O)c3cccnc3)cc2)nc(C)n1,1.41%
